Results reported in ChEMBL document CHEMBL1152476, “Synthesis and in vitro cytotoxicity of 9-anilinoacridines bearing N-mustard residue on both anilino and acridine rings” (Eur J Med Chem, 2009).

How the values were obtained:
CCRF-CEM [1] = experiment: Antitumor activity in human CCRF-CEM cells xenografted mouse at 2 mg/kg, iv qd for 3 days; assay type: functional, organism-based; set-up: dose 2 mg/kg
In short: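 Mice received intravenous injection at 2 mg/kg, once daily ×3 (QD×3), in a DMSO/Tween 80/normal saline vehicle.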

CCRF-CEM [2] = experiment: Cytotoxicity against human CCRF-CEM cells after 72 hrs by XTT-tetrazolium assay; assay type: functional, cell-based
In short: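 CCRF-CEM human T-cell acute lymphocytic leukemia cells exposed for 72 h to six or seven concentrations per compound. Phenazine methosulfate–XTT was then added for 6 h at 37 °C, and absorbance was read at 450 and 630 nm. IC50 was derived from the dose–effect relationship by median–effect plot analysis.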

[3] = Solubility in Tween 80; assay type: physicochemical
[4] = Solubility in normal saline; assay type: physicochemical; details: buffer
[5] = Solubility in dimethyl sulfoxide; assay type: physicochemical
CCRF-CEM [6] = experiment: Ratio of AHMA IC50 to compound IC50 against human CCRF-CEM cells; assay type: functional
In short: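 Ratio of AHMA IC50 to test compound IC50, both from the same 72 h CCRF-CEM XTT assay. Six or seven concentrations per drug were tested, and each IC50 came from a median–effect analysis of the dose–effect relationship.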

## ClCCN(CCCl)CCCCOc1ccc(Nc2c3ccccc3nc3ccccc23)cc1
CCRF-CEM [1]
  Activity: Toxic
CCRF-CEM [2]
  IC50: 56 nM
[3]
  solubility: Insoluble
[4]
  solubility: Insoluble
[5]
  solubility: Insoluble
CCRF-CEM [6]
  Ratio IC50: 30

## ClCCN(CCCl)CCOc1ccc(Nc2c3ccccc3nc3c(OCCN(CCCl)CCCl)cccc23)cc1
CCRF-CEM [1]
  Activity: Toxic
CCRF-CEM [2]
  IC50: 14.2 nM
[3]
  solubility: Insoluble
[4]
  solubility: Insoluble
[5]
  solubility: Insoluble
CCRF-CEM [6]
  Ratio IC50: 30

## ClCCN(CCCl)CCCCOc1cccc(Nc2c3ccccc3nc3c(OCCN(CCCl)CCCl)cccc23)c1
CCRF-CEM [1]
  Activity: Toxic
CCRF-CEM [2]
  IC50: 6 nM
[3]
  solubility: Insoluble
[4]
  solubility: Insoluble
[5]
  solubility: Insoluble
CCRF-CEM [6]
  Ratio IC50: 30

## ClCCN(CCCl)CCCCOc1cccc2c(Nc3ccc(OCCN(CCCl)CCCl)cc3)c3ccccc3nc12
CCRF-CEM [1]
  Activity: Toxic
CCRF-CEM [2]
  IC50: 1.3 nM
[3]
  solubility: Insoluble
[4]
  solubility: Insoluble
[5]
  solubility: Insoluble
CCRF-CEM [6]
  Ratio IC50: 30

## ClCCN(CCCl)CCCCOc1ccc(Nc2c3ccccc3nc3c(OCCN(CCCl)CCCl)cccc23)cc1
CCRF-CEM [1]
  Activity: Toxic
CCRF-CEM [2]
  IC50: 21 nM
[3]
  solubility: Insoluble
[4]
  solubility: Insoluble
[5]
  solubility: Insoluble
CCRF-CEM [6]
  Ratio IC50: 30

## ClCCN(CCCl)CCOc1ccc(Nc2c3ccccc3nc3ccccc23)cc1
CCRF-CEM [1]
  Activity: Toxic
[3]
  solubility: Insoluble
[4]
  solubility: Insoluble
[5]
  solubility: Insoluble
CCRF-CEM [6]
  Ratio IC50: 30

## ClCCN(CCCl)CCOc1cccc(Nc2c3ccccc3nc3c(OCCN(CCCl)CCCl)cccc23)c1
CCRF-CEM [1]
  Activity: Toxic
CCRF-CEM [2]
  IC50: 17 nM
[3]
  solubility: Insoluble
[4]
  solubility: Insoluble
[5]
  solubility: Insoluble
CCRF-CEM [6]
  Ratio IC50: 30

## ClCCN(CCCl)CCOc1cccc(Nc2c3ccccc3nc3ccccc23)c1
CCRF-CEM [1]
  Activity: Toxic
CCRF-CEM [2]
  IC50: 86 nM
[3]
  solubility: Insoluble
[4]
  solubility: Insoluble
[5]
  solubility: Insoluble
CCRF-CEM [6]
  Ratio IC50: 30

## COc1cc(N)cc(Nc2c3ccccc3nc3c(OCCCCN(CCCl)CCCl)cccc23)c1
CCRF-CEM [1]
  Activity: Toxic
[3]
  solubility: Insoluble
[4]
  solubility: Insoluble
[5]
  solubility: Insoluble
CCRF-CEM [6]
  Ratio IC50: 30

## ClCCN(CCCl)CCCCOc1cccc(Nc2c3ccccc3nc3ccccc23)c1
CCRF-CEM [1]
  Activity: Toxic
CCRF-CEM [2]
  IC50: 392 nM
[3]
  solubility: Insoluble
[4]
  solubility: Insoluble
[5]
  solubility: Insoluble
CCRF-CEM [6]
  Ratio IC50: 30

## COc1cc(N)cc(Nc2c3ccccc3nc3c(OCCN(CCCl)CCCl)cccc23)c1
CCRF-CEM [1]
  Activity: Toxic
CCRF-CEM [2]
  IC50: 6.7 nM
[3]
  solubility: Insoluble
[4]
  solubility: Insoluble
[5]
  solubility: Insoluble
CCRF-CEM [6]
  Ratio IC50: 30

## CC(=O)O[C@H]1C(=O)[C@@]2(C)[C@H]([C@H](OC(=O)c3ccccc3)[C@]3(O)C[C@H](OC(=O)[C@H](O)[C@@H](NC(=O)c4ccccc4)c4ccccc4)C(C)=C1C3(C)C)[C@]1(OC(C)=O)CO[C@@H]1C[C@@H]2O
CCRF-CEM [1]
  Activity: Toxic
